Laboratory results taken from ChEMBL document CHEMBL1147676, “Synthesis and antitumor characterization of pyrazolic analogues of the marine pyrroloquinoline alkaloids: wakayin and tsitsikammamines” (J Med Chem, 2006).

Columns and labels:
[1] = target: DNA topoisomerase II (Homo sapiens) (UniProt P11388+Q02880); assay: Inhibition of topoisomerase 2 DNA cleavage activity; format: protein assay
In short: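 Human topoisomerase II (4 units) incubated with 0.25 μg pRYG DNA and 0.5 mM ATP (final) for 30 min at 37 °C. Stopped with 1% SDS, proteinase K (50 μg/mL, 15 min), CIA extraction, and 1% agarose gel at 75 V for 3.5 h, then post-stained with 0.5 μg/mL ethidium bromide. Reported value is the lowest concentration abolishing relaxed or linear DNA.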

HCT-15 [2] = assay: Antiproliferative activity against human HCT15 cell line; format: functional, cell-based
In short: (§1)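 Cells grown in RPMI with 10% heat-inactivated FCS, no antibiotics, 37 °C, 5% CO2, and checked mycoplasma-free. Seeded at 2000 cells/well (HCT15, PC3, CT26, Renca) or 1000 cells/well (HT29). After 24 h, exposed for 72 h to nine concentrations from 1 nM to 10 μM in phenol-red-free medium, 0.1% DMSO final. Read by XTT/PMS reduction (4 h, 492 nm), four wells per concentration. IC50 from a four-parameter logistic fit of growth as % of DMSO control.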

[3] = target: T1, DNA topoisomerase 1 (Homo sapiens) (UniProt P11387); assay: Inhibition of topoisomerase 1 DNA cleavage activity
T1 sequence (whole entry): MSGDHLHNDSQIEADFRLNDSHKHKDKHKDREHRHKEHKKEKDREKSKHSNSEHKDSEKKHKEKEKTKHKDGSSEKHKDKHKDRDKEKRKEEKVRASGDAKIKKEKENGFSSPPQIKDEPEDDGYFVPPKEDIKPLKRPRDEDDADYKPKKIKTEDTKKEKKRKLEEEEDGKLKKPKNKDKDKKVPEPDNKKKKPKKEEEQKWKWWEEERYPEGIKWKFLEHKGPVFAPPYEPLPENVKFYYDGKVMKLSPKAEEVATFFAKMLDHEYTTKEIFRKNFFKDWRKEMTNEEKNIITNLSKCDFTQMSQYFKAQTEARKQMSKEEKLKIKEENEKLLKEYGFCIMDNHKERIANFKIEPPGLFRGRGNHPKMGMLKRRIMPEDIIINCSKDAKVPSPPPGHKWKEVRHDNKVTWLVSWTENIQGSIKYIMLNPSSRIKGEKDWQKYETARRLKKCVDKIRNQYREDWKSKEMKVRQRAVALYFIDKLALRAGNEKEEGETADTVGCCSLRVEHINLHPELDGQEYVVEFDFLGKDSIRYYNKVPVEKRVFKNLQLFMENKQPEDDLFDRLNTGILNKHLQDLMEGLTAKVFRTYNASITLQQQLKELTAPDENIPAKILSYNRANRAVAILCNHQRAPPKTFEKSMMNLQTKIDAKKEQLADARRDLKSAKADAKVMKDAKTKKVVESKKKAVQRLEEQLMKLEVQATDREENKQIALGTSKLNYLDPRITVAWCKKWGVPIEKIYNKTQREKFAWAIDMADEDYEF
In short: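 Human topoisomerase I (2 units) incubated with 0.25 μg DNA I for 30 min at 37 °C with or without compound. Stopped with 1% SDS, proteinase K (50 μg/mL, 15 min, 37 °C), extracted twice with CIA, and run on 1% agarose (3.5 h, 75 V). Gel stained afterwards with ethidium bromide. Active concentration is the lowest giving complete inhibition, i.e. no relaxed or linear DNA.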

Renca [4] = assay: Antiproliferative activity against mouse Renca cell line; format: functional, cell-based; in short: as §1
HT-29 [5] = assay: Antiproliferative activity against human HT29 cell line; format: functional, cell-based; in short: as §1
CT26 [6] = assay: Antiproliferative activity against mouse CT26 cell line; format: functional, cell-based; in short: as §1
PC-3 [7] = assay: Antiproliferative activity against human PC3 cell line; format: functional, cell-based; in short: as §1
PC-3 [8] = assay: Antiproliferative activity against human PC3 cell line at 10 uM; format: functional
In short: (§2)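 Growth inhibition at the top 10 μM concentration of a 72 h XTT/PMS proliferation assay (4 h stain, 492 nm, four wells), expressed against 0.1% DMSO control. Cells were in phenol-red-free RPMI with 10% FCS, seeded at 2000 cells/well (HCT15, PC3, CT26, Renca) or 1000 cells/well (HT29), and dosed 24 h after seeding.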

HCT-15 [9] = assay: Antiproliferative activity against human HCT15 cell line at 10 uM; format: functional; in short: as §2
CT26 [10] = assay: Antiproliferative activity against mouse CT26 cell line at 10 uM; format: functional; in short: as §2
HT-29 [11] = assay: Antiproliferative activity against human HT29 cell line at 10 uM; format: functional; in short: as §2
Renca [12] = assay: Antiproliferative activity against mouse Renca cell line at 10 uM; format: functional; in short: as §2

Row | SMILES | Inhibition [1] [µM] | IC50 (HCT-15 [2]) [µM] | Inhibition [3] [µM] | IC50 (HT-29 [5]) [µM] | IC50 (CT26 [6]) [µM] | IC50 (PC-3 [7]) [µM] | IC50 (Renca [4]) [µM] | inhibition at 10 µM (PC-3 [8]) [%] | inhibition at 10 µM (HCT-15 [9]) [%] | inhibition at 10 µM (CT26 [10]) [%] | inhibition at 10 µM (HT-29 [11]) [%] | inhibition at 10 µM (Renca [12]) [%]
1 | Cc1ccc(S(=O)(=O)n2cc3c4c2C(=O)c2cnn(C)c2C4=NCC3)cc1 | > 100 | 5 | > 100 | 1.9 | 4.9 | 5.8 | 4.6 |  |  |  |  | 
2 | Cc1ccc(S(=O)(=O)n2cc3c4c2C(=O)c2c(n[nH]c2C2(O)C(=O)N(C)c5ccccc52)C4=NCC3)cc1 (configuration not stated) |  | 1.6 | > 100 | 2.9 | 2.9 | 5.2 | 1.9 |  |  |  |  | 
3 | Cc1ccc(S(=O)(=O)n2cc3c4c2C(=O)c2c(-c5ccc(O)cc5)n[nH]c2C4=NCC3)cc1 | 100 |  | 10 |  |  |  |  | 0 | 0 | 0 | 41 | 0
4 | Cc1ccc(S(=O)(=O)n2cc3c4c2C(=O)c2[nH]nc(-c5ccc(O)cc5)c2C4=NCC3)cc1 | > 100 |  | 30 |  |  |  |  | 0 | 0 | 0 | 23 | 0
5 | Cc1ccc(S(=O)(=O)n2cc3c4c2C(=O)c2[nH]nc(-c5ccccc5)c2C4=NCC3)cc1 |  |  | 300 |  |  |  |  | 0 | 0 | 0 | 0 | 0
6 | Cc1ccc(S(=O)(=O)n2cc3c4c2C(=O)c2cn[nH]c2C4=NCC3)cc1 | > 300 |  | 300 |  |  |  |  | 0 | 0 | 0 | 0 | 0
7 | Cc1ccc(S(=O)(=O)n2cc3c4c2C(=O)c2n[nH]cc2C4=NCC3)cc1 | > 100 |  | 100 |  |  |  |  | 0 | 0 | 0 | 0 | 0
8 | Cc1ccc(S(=O)(=O)n2cc3c4c2C(=O)c2c(cnn2C)C4=NCC3)cc1 |  | 6.5 | 300 | 3.1 | 5.3 | 4.9 | 0.14 |  |  |  |  | 
9 | Cc1ccc(S(=O)(=O)n2cc3c4c2C(=O)c2c(-c5ccccc5)n[nH]c2C4=NCC3)cc1 | > 100 |  | 100 |  |  |  |  | 0 | 0 | 0 | 0 | 0
10 | COc1cc([C@@H]2c3cc4c(cc3[C@@H](O[C@@H]3O[C@@H]5CO[C@@H](C)O[C@H]5[C@H](O)[C@H]3O)[C@H]3COC(=O)[C@H]23)OCO4)cc(OC)c1O [ETOPOSIDE] | 100 | 4.5 |  | 6.6 | 0.2 | 7.8 | 2.9 |  |  |  |  | 
11 | CC[C@@]1(O)C(=O)OCc2c1cc1n(c2=O)Cc2cc3ccccc3nc2-1 [CAMPTOTHECIN] |  | 0.018 |  | 0.03 | 0.034 | 0.052 | 0.304 |  |  |  |  | 
12 | O=C1c2n[nH]c(-c3ccc(O)cc3)c2C2=NCCc3c[nH]c1c32 | 100 |  | > 100 |  |  |  |  | 0 | 0 | 0 | 0 | 0

Now from value to compound, other results behind:

Row | Inhibition [1] [µM] | IC50 (HCT-15 [2]) [µM] | Inhibition [3] [µM] | IC50 (HT-29 [5]) [µM] | IC50 (CT26 [6]) [µM] | IC50 (PC-3 [7]) [µM] | SMILES | IC50 (Renca [4]) [µM] | inhibition at 10 µM (PC-3 [8]) [%] | inhibition at 10 µM (HCT-15 [9]) [%] | inhibition at 10 µM (CT26 [10]) [%] | inhibition at 10 µM (HT-29 [11]) [%] | inhibition at 10 µM (Renca [12]) [%]
13 | > 300 |  | 300 |  |  |  | O=C1c2[nH]cc3c2C(=NCC3)c2n[nH]c(-c3ccc(O)cc3)c21 |  | 0 | 0 | 0 | 0 | 0
14 | > 100 |  | > 100 |  |  |  | Cn1ncc2c1C(=O)c1[nH]cc3c1C2=NCC3 |  | 0 | 0 | 7 | 4 | 6
15 | 100 |  | > 100 |  |  |  | O=C1c2c[nH]nc2C2=NCCc3c[nH]c1c32 |  | 0 | 25 | 0 | 45 | 0
16 | > 100 | 2.7 | > 100 |  |  |  | O=C1c2[nH]cc3c2C(=NCC3)c2[nH]nc(-c3ccccc3)c21 |  | 0 |  | 0 | 47 | 0
17 | > 100 |  | 100 |  |  |  | O=C1c2[nH]cc3c2C(=NCC3)c2c(-c3ccccc3)n[nH]c21 |  | 0 | 0 | 0 | 0 | 0
18 | 100 |  | > 100 | 3.6 | 7 |  | Cn1ncc2c1C1=NCCc3c[nH]c(c31)C2=O | 6.3 | 0 | 0 |  |  | 
19 | 100 |  | > 100 |  |  |  | O=C1c2[nH]ncc2C2=NCCc3c[nH]c1c32 |  | 0 | 0 | 0 | 0 | 0
